Values after ≈ are worked out from the molar mass of the structure shown. Marks after values point to notes of the source that are not given here.

Series [1] deals with Caco‐2 cells. Nature of the series: Mitochondria activity. The settings on record: Homo sapiens, Caco-2, 72 h, read-out: Caco‐2 IC50 MTT. Type of series: cell-based. A digest of the protocol:
(§1)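 Cells kept in DMEM+glutamax with 1% NEAA, 1% P/S and 10% FBS at 37 °C, 10% CO2. Seeded 2×10^4 per well for 24 h, then exposed 72 h to test compound at various concentrations in serum-free medium, in triplicate. MTT (5 mg/mL in PBS) added for 2 h, formazan dissolved in DMSO, read at 570 nm. IC50 from % survival; doxorubicin control; MTT and SRB data pooled, mean ± SD, n≥6.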

Series [2] relates to EA.hy926 cells. Nature of the series: Protein content. The settings on record: Homo sapiens, EA.hy 926, 72 h, read-out: EA.hy926 IC50 SRB. Type of series: cell-based. The method, boiled down: (§2)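 Seeded 2×10^4 cells per well for 24 h, then treated with or without test compound for three days, in triplicate. Fixed with 50% TCA for 1 h at 4 °C, washed and dried. Stained 30 min at 4 °C with 0.4% sulforhodamine B in 1% acetic acid, rinsed with 1% acetic acid. Dye redissolved in Tris buffer, absorbance read at 490 nm. Doxorubicin control; MTT and SRB data pooled, mean ± SD, n≥6.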

The subject of series [3] is HT‐29 cells. Nature of the series: Intracellular ROS. The settings on record: Homo sapiens. Type of series: cell-based. A digest of the protocol: (§3)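 Cells grown in DMEM+glutamax with 1% NEAA, 1% P/S and 10% FBS at 37 °C, 10% CO2. Seeded at 2×10^4 cells/well for 24 h, then confluent cells were exposed to test compound at 1 or 10 µM in serum-free medium, with NAC as control. Cells were washed, loaded with DCFH-DA for 30 min, then kept 1 h in phenol red-free DMEM. Fluorescence read at ex 485/em 535 nm, normalised to same-well SRB protein (490 nm) and given as % of untreated cells. Mean ± SD, n≥3; two-tailed t-test with unequal variances.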

Series [4] has as its system HepG2 cells. Nature of the series: Intracellular ROS. Type of series: cell-based. The settings on record: Homo sapiens. The method, boiled down:
as §3

Series [5] concerns HT‐29 cells. Nature of the series: Mitochondria activity. Type of series: cell-based. The settings on record: Homo sapiens, HT-29, 72 h, read-out: HT‐29 IC50 MTT. The method, boiled down: as §1
The nature of series [6]: Water solubility, shake flask method in 0.1 M phosphate buffer pH 6.8. Type of series: physicochemical. The settings on record: 37 °C, pH 6.8, aqueous buffer, thermodynamic from solid. A digest of the protocol: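 Excess solid added to 1 mL sodium phosphate buffer, pH 6.8. Two conditions: 90 min sonication at 37 °C, or 30 min sonication at 37 °C, 23 h shaking at 300 rpm, then 30 min sonication. Centrifuged 14000 rpm for 5 min, filtered (0.2 µm) at 37 °C and diluted in DMSO. Quantified by LC at maximum absorbance against standard curves; independent triplicates.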

Series [7] concerns EA.hy926 cells. The series is described as follows: Mitochondria activity. Type of series: cell-based. The settings on record: Homo sapiens, EA.hy 926, 72 h, read-out: EA.hy926 IC50 MTT. The method, boiled down:
as §1

The test system of series [8] is HepG2 cells. The series is described as follows: Protein content. Type of series: cell-based. The settings on record: Homo sapiens, HepG2, 72 h, read-out: HepG2 IC50 SRB. The method, boiled down:
as §2

Series [9] concerns Caco‐2 cells. Nature of the series: Protein content. Type of series: cell-based. The settings on record: Homo sapiens, Caco-2, 72 h, read-out: Caco‐2 IC50 SRB. A digest of the protocol:
as §2

The subject of series [10] is Caco‐2 cells. Nature of the series: Intracellular ROS. The settings on record: protein content normalization, mean±SD, n≥3. The series is classed as cell-based, human. A digest of the protocol: as §3
The nature of series [11]: Ferric reducing antioxidant power. The settings on record: chemical antioxidant capacity, n=3. A digest of the protocol: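 FRAP reagent made from acetate buffer, TPTZ in ethanol and FeCl3·6H2O in dilute HCl, mixed 10:1:1, with TPTZ and iron solutions fresh daily. Sample mixed with reagent 1:9, absorbance read at 593 nm after 4 min. Values expressed as Trolox equivalents by linear regression on a Trolox standard curve; α-tocopherol positive control.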

The subject of series [12] is HT‐29 cells. Nature of the series: Protein content. Type of series: cell-based. The settings on record: Homo sapiens, HT-29, 72 h, read-out: HT‐29 IC50 SRB. The method, boiled down:
as §2

The nature of series [13]: DPPH radical‐scavenging activity assay. The settings on record: result in words. A digest of the protocol:
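DPPH diluted to 200 µM in MeOH and mixed with an equal volume of test compound in MeOH at various concentrations. Incubated 30 min in the dark at 30 °C, absorbance read at 515 nm. % inhibition corrected for sample absorbance without DPPH. EC50 from fit to the linear part of the curve. Trolox reference; at least three independent experiments.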
A general note: DPPH is a stable violet radical that fades when it is reduced.

The test system of series [14] is HepG2 cells. Nature of the series: Mitochondria activity. The settings on record: Homo sapiens, HepG2, 72 h, read-out: HepG2 IC50 MTT. The series is classed as cell-based. The method, boiled down:
as §1

Series [15] concerns EA.hy926 cells. Nature of the series: Intracellular ROS. Type of series: cell-based. The settings on record: Homo sapiens. A digest of the protocol: as §3

As usually defined, the IC50 is the point on the concentration scale where inhibition reaches its midpoint. As a reminder, the solubility is how much of the substance goes into solution per volume. For `O=C(/C=C(O)/C=C/c1cccnc1)/C=C/c1cccnc1` [compound 2, (1E,4Z,6E)‐5‐Hydroxy‐1,7‐di(pyridin‐3‐yl)hepta‐1,4,6‐trien‐3‐one], the IC50 was determined as 6.9 ± 2.5 µM in the series on Caco‐2 cells [1]; 11.2 ± 2.8 µM in the series on EA.hy926 cells [2]; 8.2 ± 0.8 µM in the series on HT‐29 cells [5]; 7.9 ± 1.9 µM in the series with EA.hy926 cells [7]; 10 ± 1.6 µM with HepG2 cells [8]; 7.3 ± 3.1 µM in the series with Caco‐2 cells [9]. For the same compound, the figures for the IC50 in the series on HT‐29 cells [12] and with HepG2 cells [14] were 6.1 ± 3.4 µM and 8.3 ± 0.7 µM, respectively. The activity at 1 µM with HT‐29 cells [3] (HT-29, read-out: Intracellular ROS, percentage compared to the untreated control cells (ROS/SRB), HT‐29, 1 μM) amounted to 94 ± 4%; in the series on HepG2 cells [4] (HepG2, read-out: Intracellular ROS, percentage compared to the untreated control cells (ROS/SRB), HepG2, 1 μM), 99 ± 4.6%; in the series on EA.hy926 cells [15] (EA.hy 926, read-out: Intracellular ROS, percentage compared to the untreated control cells (ROS/SRB), EA.hy926, 1 μM), 112 ± 1.6%. Moreover, the activity at 10 µM in the series with HT‐29 cells [3] (HT-29, read-out: Intracellular ROS, percentage compared to the untreated control cells (ROS/SRB), HT‐29, 10 μM) is 127 ± 7.9%; with HepG2 cells [4] (HepG2, read-out: Intracellular ROS, percentage compared to the untreated control cells (ROS/SRB), HepG2, 10 μM), 90.4 ± 11.9%; with EA.hy926 cells [15] (EA.hy 926, read-out: Intracellular ROS, percentage compared to the untreated control cells (ROS/SRB), EA.hy926, 10 μM), 116 ± 3.3%. For the same compound, in series [6], the concentration in solution (solubility at 90 min) came to 12.4 ± 0.2 µM (≈ 3.45 µg/mL). The compound further gave a solubility at 24 h in series [6] of 9.2 ± 0.1 µM (≈ 2.56 µg/mL). The “Intracellular ROS, percentage compared to the untreated control cells (ROS/SRB), Caco‐2, 1 μM” value in the series on Caco‐2 cells [10] (1 μM) stood at 104.8±15.1%. Also, the “Intracellular ROS, percentage compared to the untreated control cells (ROS/SRB), Caco‐2, 10 μM” value in the series on Caco‐2 cells [10] (10 μM) is 142.7±11.9^[b] %. The compound also displayed an FRAP in [11] of 0.03 Trolox equiv per μM. Also, the “DPPH radical‐scavenging activity” value in series [13] is on record as “no activity”.

(Values after PMC5974556 (ChemistryOpen, 2018).)
